The test system of assay [1] is Rattus norvegicus. As to the kind of experiment: Antihypertensive activity in SHR rat assessed as changes in tail arterial mean blood pressure at 1 mg/kg, iv. The assay is classed as functional, Artery. In a few lines: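 Conscious SHR (250–280 g) with systemic pressure above 180 mm Hg, given a single bolus in Locke-Ringer solution into the cannulated femoral vein over 20 sec. Tail arterial mean pressure was taken by indirect tail-cuff with a photoelectric pulse sensor at 28 ± 1° without pre-warming, at 10-min intervals. Controls received vehicle.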

Assay [2] has as its system Rattus norvegicus. As to the kind of experiment: Antihypertensive activity in SHR rat assessed as reversible inhibition of pentobarbitol-induced increase in blood pressure at 20 mg/kg after 2 hrs. The class given is functional, organism-based. Further details: dose 20 mg/kg. In a few lines: (§1)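 SHR rats (250–280 g) with systemic pressure above 180 mm Hg were used. Compound in Locke-Ringer solution was given as a single iv bolus over 20 sec into a cannulated femoral vein. Pressure was read by indirect tail-cuff with a photoelectric pulse sensor at 28 °C without pre-warming, every 10 min, versus pre-dose control. Controls received vehicle. Activity required a significant fall lasting at least 30 min.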

Assay [3] has as its system Rattus norvegicus. As to the kind of experiment: Antihypertensive activity in iv dosed SHR rat assessed as changes in tail arterial mean blood pressure relative to control. The assay is classed as functional, organism-based. The settings on record: Artery. The method in brief:
as §1

The subject of assay [4] is Rattus norvegicus. As to the kind of experiment: Antihypertensive activity in SHR rat assessed as changes in tail arterial mean blood pressure at 5 mg/kg, iv. The class given is functional, Artery. In a few lines:
as §1

In assay [5] the test system is Rattus norvegicus. As to the kind of experiment: Antihypertensive activity in iv dosed SHR rat assessed as reduction in pentobarbitol-induced increase in blood pressure. The class given is functional, organism-based.
Assay [6] relates to Rattus norvegicus. Briefly: Vasorelaxation activity in SHR rat assessed as reduction of Bay-K 8644-induced mean arterial blood pressure at 5 mg/kg, iv after 20 mins. The assay is classed as functional.
Assay [7] deals with Rattus norvegicus. Briefly: Inhibition of noradrenaline release in adrenalectomized anesthetized SHR rat plasma at 15 mg/kg, iv after 20 mins. The assay is classed as functional. The method in brief: (§2)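 Plasma was sampled 20 min after a single iv bolus in anaesthetized adrenalectomized rats (bilateral, dorsal approach under ether, 24 h recovery) or sham-operated SHR. Blood (2 ml) came from the optic sinus under ether and was spun at 5,000 × g for 10 min at 4°. Plasma (200 μl) received 20 ng DHBA internal standard and was adsorbed onto alumina with 30 min shaking. Vehicle-treated rats were controls, n=8, mean ± S.D.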

The test system of assay [8] is Rattus norvegicus. Briefly: Antihypertensive activity in sham operated anesthetized SHR rat assessed as reduction of mean blood pressure at 1 mg/kg, iv. The assay is classed as functional. In a few lines: (§3)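 Anaesthetized SHR given a single iv bolus. For adrenalectomized rats, bilateral adrenalectomy was done by dorsal approach under ether, with 24 h recovery before use. Sham-operated rats served as controls. Mean arterial pressure was recorded against vehicle-treated controls. Values are mean ± S.D. of 8 animals, and significance was tested by Dunnett's t-test.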

Assay [9] relates to Rattus norvegicus. Briefly: Inhibition of noradrenaline release in sham operated anesthetized SHR rat plasma at 1 mg/kg, iv after 20 mins. The assay is classed as functional. The method in brief: as §2
The test system of assay [10] is Rattus norvegicus. As to the kind of experiment: Inhibition of noradrenaline release in sham operated anesthetized SHR rat plasma at 15 mg/kg, iv after 20 mins. The class given is functional. The method in brief:
as §2

Assay [11] relates to Rattus norvegicus. Briefly: Antihypertensive activity in sham operated anesthetized SHR rat assessed as reduction of mean blood pressure at 5 mg/kg, iv. The assay is classed as functional. The method in brief:
as §3

Assay [12] has as its system Rattus norvegicus. Briefly: Antihypertensive activity in sham operated anesthetized SHR rat assessed as reduction of mean blood pressure at 10 mg/kg, iv. The class given is functional. The method in brief:
as §3

Assay [13] deals with Rattus norvegicus. As to the kind of experiment: Vasorelaxation activity in SHR rat assessed as reduction of methoxamine-induced mean arterial blood pressure at 10 mg/kg, iv after 20 mins. The class given is functional.
Assay [14] has as its system Rattus norvegicus. As to the kind of experiment: Inhibition of noradrenaline release in adrenalectomized anesthetized SHR rat plasma at 1 mg/kg, iv after 20 mins. The assay is classed as functional. The method in brief:
as §2

The test system of assay [15] is Rattus norvegicus. As to the kind of experiment: Antihypertensive activity in sham operated anesthetized SHR rat assessed as reduction of mean blood pressure at 15 mg/kg, iv. The assay is classed as functional. The method in brief:
as §3

The subject of assay [16] is Rattus norvegicus. Briefly: Vasorelaxation activity in SHR rat assessed as reduction of methoxamine-induced mean arterial blood pressure at 15 mg/kg, iv after 20 mins. The assay is classed as functional.
Assay [17] relates to Rattus norvegicus. Briefly: Antihypertensive activity in adrenalectomized anesthetized SHR rat assessed as reduction of mean blood pressure at 15 mg/kg, iv. The assay is classed as functional. The method in brief: as §3
The subject of assay [18] is Rattus norvegicus. Briefly: Antihypertensive activity in adrenalectomized anesthetized SHR rat assessed as reduction of mean blood pressure at 5 mg/kg, iv. The class given is functional. The method in brief:
as §3

Assay [19] deals with Rattus norvegicus. As to the kind of experiment: Inhibition of noradrenaline release in sham operated anesthetized SHR rat plasma at 5 mg/kg, iv after 20 mins. The assay is classed as functional. The method in brief: as §2
In assay [20] the test system is Rattus norvegicus. As to the kind of experiment: Vasorelaxation activity in SHR rat assessed as reduction of methoxamine-induced mean arterial blood pressure at 5 mg/kg, iv after 20 mins. The class given is functional.
For assay [21], the system named is Rattus norvegicus. Briefly: Antihypertensive activity in adrenalectomized anesthetized SHR rat assessed as reduction of mean blood pressure at 10 mg/kg, iv. The assay is classed as functional. The method in brief: as §3
The test system of assay [22] is Rattus norvegicus. As to the kind of experiment: Inhibition of noradrenaline release in adrenalectomized anesthetized SHR rat plasma at 5 mg/kg, iv after 20 mins. The class given is functional. The method in brief: as §2
Assay [23] has as its system Rattus norvegicus. Briefly: Vasorelaxation activity in anesthetized normotensive rat assessed as reduction of Bay-K 8644-induced mean arterial blood pressure at 10 mg/kg, iv after 20 mins.
Assay [24] has as its system Rattus norvegicus. Briefly: Antihypertensive activity in adrenalectomized anesthetized SHR rat assessed as reduction of mean blood pressure at 1 mg/kg, iv. The class given is functional. The method in brief: as §3
For assay [25], the system named is Rattus norvegicus. As to the kind of experiment: Vasorelaxation activity in anesthetized normotensive rat assessed as reduction of Bay-K 8644-induced mean arterial blood pressure at 15 mg/kg, iv after 20 mins.
Assay [26] relates to Rattus norvegicus. Briefly: Inhibition of noradrenaline release in adrenalectomized anesthetized SHR rat plasma at 10 mg/kg, iv after 20 mins. The class given is functional. In a few lines:
as §2

Assay [27] has as its system Rattus norvegicus. As to the kind of experiment: Inhibition of noradrenaline release in sham operated anesthetized SHR rat plasma at 10 mg/kg, iv after 20 mins. The class given is functional. In a few lines:
as §2

The subject of assay [28] is Rattus norvegicus. As to the kind of experiment: Antihypertensive activity in SHR rat assessed as reduction in pentobarbitol-induced increase in blood pressure at 0.1 mg/kg, iv. The assay is classed as functional. The method in brief:
as §1

Structures are written as SMILES. Activity calls are given as the source filed them. The calls are words filed in the database; no cut-off is given here.

In the case of `O=C(OC[C@H]1O[C@@H](O)[C@H](O)[C@@H](O)[C@@H]1O)c1cc(O)c(O)c(O)c1`, the Activity with Rattus norvegicus [1] was 17.3 mmHg; in the assay with Rattus norvegicus [3], “Dose-dependent effect”; in the assay on Rattus norvegicus [4] it was 29.6 mmHg. The outcome with Rattus norvegicus [2] and with Rattus norvegicus [5] was Active.
Turning to `COC(=O)C1=C(C)NC(C)=C(C(=O)OC)C1c1ccccc1[N+](=O)[O-]` [NIFEDIPINE], the Activity was found to be 34.1 mmHg in the assay with Rattus norvegicus [6]; 10.8 mmHg with Rattus norvegicus [1]; 1.12 pmol/mL with Rattus norvegicus [7]; 168.4 mmHg in the assay on Rattus norvegicus [8]; 2.37 pmol/mL in the assay with Rattus norvegicus [9]; 1.28 pmol/mL in the assay on Rattus norvegicus [10]. The Activity with Rattus norvegicus [11] was 151.2 mmHg; with Rattus norvegicus [12] it was 140.9 mmHg; in the assay with Rattus norvegicus [13], 29.8 mmHg; in the assay on Rattus norvegicus [14] it was 2.04 pmol/mL; in the assay on Rattus norvegicus [15], 118.7 mmHg; with Rattus norvegicus [16], 17.1 mmHg. For the same compound, the Activity was 110.4 mmHg in the assay with Rattus norvegicus [17]; 143.8 mmHg in the assay with Rattus norvegicus [18]; 2.04 pmol/mL in the assay with Rattus norvegicus [19]; 36.3 mmHg with Rattus norvegicus [20]; 132.4 mmHg with Rattus norvegicus [21]; 1.76 pmol/mL in the assay on Rattus norvegicus [22]. Besides, the Activity was 23.6 mmHg in the assay on Rattus norvegicus [23]; 161.1 mmHg with Rattus norvegicus [24]; 14.3 mmHg with Rattus norvegicus [25]; 1.49 pmol/mL in the assay with Rattus norvegicus [26]; 1.62 pmol/mL in the assay on Rattus norvegicus [27].
Turning to `COc1cc2nc(N3CCN(C(=O)c4ccco4)CC3)nc(N)c2cc1OC` [PRAZOSIN], the Activity with Rattus norvegicus [28] came out at 31.4 mmHg.

(Values after ChEMBL document CHEMBL1149042, “Antihypertensive activity of 6-O-galloyl-D-glucose, a phenolic glycoside from Sapium sebiferum” (1994).)
